The text below walks through data of ChEMBL document CHEMBL4477201, “Imidazopyridine and Pyrazolopiperidine Derivatives as Novel Inhibitors of Serine Palmitoyl Transferase” (J Med Chem, 2016).

One data set has as its system Rattus norvegicus. Kind of data set: Reduction in total plasma ceramide level in cholic acid/cholesterol-fed Sprague-Dawley rat model of dyslipidemia at 10 to 60 mg/kg administered bid through oral gavage measured after 1 week by FPLC analysis relative to vehicle-treated control. In kind it is functional, organism-based. In outline: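 Sprague Dawley rats fed a cholic acid/cholesterol diet for 14 days, then dosed orally BID for 7 days at five dose levels, n=6. Serum ceramides and VLDL and HDL cholesterol compared with vehicle (dose 0). Mean ± SEM; Dunnett's test, p<0.05.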

Data set [1] in a line: Half life in Sprague-Dawley rat at 1 mg/kg, iv. In kind it is ADME, organism-based. The settings on record: in vivo. Summed up: (§1)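 Single dose to fasted male Sprague Dawley rats, IV at 1 mg/kg or oral at 3 mg/kg. Plasma levels followed to derive AUC0-24hr, Cmax, half-life, Vdss and oral bioavailability.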
The nature of data set [2]: AUC (0 to 24 hrs) in Sprague-Dawley rat at 3 mg/kg,po. On the set-up: time < 24 hr, dose 3 mg/kg, route oral. It counts as ADME, organism-based. The settings on record: in vivo. Summed up:
as §1

Data set [3] in a line: Toxicity in rat assessed as induction of gastric enteropathy during 14 days toxicology study. The settings on record: in vivo, 336 h.
Data set [4] is described as follows: Toxicity in diet-induced obese C57Bl/6 mouse assessed as decrease in food intake at 10 mg/kg, po qd for 4 weeks. In kind it is organism-based. The settings on record: in vivo, 672 h. In outline:
(§2)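 Food intake monitored in DIO mice during 4 weeks of daily oral dosing.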

A short description of data set [5]: Ratio of drug uptake in diet-induced obese C57Bl/6 mouse liver to serum at 0.1 mg/kg, po qd for 4 weeks measured 6 hrs post last dose. The settings on record: other tissue. It counts as ADME, organism-based. Summed up:
(§3)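 Male DIO mice dosed orally for 4 weeks. Sacrificed 6 h after the last dose. Compound measured in serum (ng/mL) and liver (ng/g), and the liver:serum ratio calculated.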

The nature of data set [6]: Lipophilicity, log P of compound. It counts as physicochemical. The following applies: octanol/water.
Data set [7] is described as follows: Fraction unbound in rat. It counts as ADME.
The nature of data set [8]: Toxicity in diet-induced obese C57Bl/6 mouse assessed as decrease in food intake at 25 mg/kg, po qd for 4 weeks. In kind it is organism-based. The settings on record: in vivo, 672 h. Summed up: as §2
A short description of data set [9]: Cmax in Sprague-Dawley rat at 3 mg/kg,po. Set-up: dose 3 mg/kg, route oral. The following applies: in vivo. In kind it is ADME, organism-based. In outline:
as §1

The nature of data set [10]: Drug uptake in diet-induced obese C57Bl/6 mouse liver at 10 mg/kg, po qd for 4 weeks measured 6 hrs post last dose. In kind it is ADME, organism-based. The settings on record: read-out: Drug uptake. In outline: as §3
Data set [11] is described as follows: Ratio of drug uptake in diet-induced obese C57Bl/6 mouse liver to serum at 3 mg/kg, po qd for 4 weeks measured 6 hrs post last dose. In kind it is ADME, organism-based. Summed up:
as §3

The nature of data set [12]: Half life in Sprague-Dawley rat at 3 mg/kg,po. It counts as ADME, organism-based. The following applies: in vivo. In outline:
as §1

The nature of data set [13]: Ratio of drug uptake in diet-induced obese C57Bl/6 mouse liver to serum at 1 mg/kg, po qd for 4 weeks measured 6 hrs post last dose. It counts as ADME, organism-based. In outline:
as §3

A short description of data set [14]: Cmax in Sprague-Dawley rat at 1 mg/kg, iv. In kind it is ADME, organism-based. On the set-up: dose 1 mg/kg, route intravenous. The settings on record: in vivo. Summed up:
as §1

Activity calls are given as the source filed them. No cut-off for these calls is given here.

As for `CCCCCCC(=O)N1CCc2c(c(-c3ccc(C(C)(C)C(=O)O)cc3)nn2C)C1`, the outcome in the data set with Rattus norvegicus was Active. The half-life in [1] is 5.17 h; in data set [12], 7.65 h. Besides, the AUC(0-t) at 24 h in [2] was determined as 155 ng·h/mL. The Activity result in data set [3] was “Toxic”; in data set [4] it was “Non-Toxic”; in [8], “Toxic”. The Ratio in data set [5] stood at 5292. For the same molecule, the logP in data set [6] is 4.66. This molecule also returned a fraction unbound in data set [7] of 0.02. Further, the maximum concentration (Cmax) in data set [9] turned out to be 16.3 ng/mL; in [14] it was 756 ng/mL. Moreover, the concentration at 6 h in data set [10] amounted to 130000 ng/g. In addition, the Kp at 6 h in data set [11] came to 126; in data set [13], 434.

Broadly, the half-life is how long it takes for the measured level to halve. For orientation: AUC(0-t) means the area under the concentration-time curve up to a stated or last time point. Low values mean low exposure, high ones high exposure. Broadly, the logP is a log measure of how a compound divides between an organic and an aqueous phase. A high value points to a more lipophilic compound. Usually fraction unbound stands for the share of the substance not bound to proteins or other matrix. Usually Cmax stands for the peak of the concentration-time curve. By Kp is commonly meant tissue or fluid exposure divided by exposure in the circulation.
